The target of one test is T1, Androgen receptor (Homo sapiens, UniProt P10275).
T1 sequence (P10275 whole entry): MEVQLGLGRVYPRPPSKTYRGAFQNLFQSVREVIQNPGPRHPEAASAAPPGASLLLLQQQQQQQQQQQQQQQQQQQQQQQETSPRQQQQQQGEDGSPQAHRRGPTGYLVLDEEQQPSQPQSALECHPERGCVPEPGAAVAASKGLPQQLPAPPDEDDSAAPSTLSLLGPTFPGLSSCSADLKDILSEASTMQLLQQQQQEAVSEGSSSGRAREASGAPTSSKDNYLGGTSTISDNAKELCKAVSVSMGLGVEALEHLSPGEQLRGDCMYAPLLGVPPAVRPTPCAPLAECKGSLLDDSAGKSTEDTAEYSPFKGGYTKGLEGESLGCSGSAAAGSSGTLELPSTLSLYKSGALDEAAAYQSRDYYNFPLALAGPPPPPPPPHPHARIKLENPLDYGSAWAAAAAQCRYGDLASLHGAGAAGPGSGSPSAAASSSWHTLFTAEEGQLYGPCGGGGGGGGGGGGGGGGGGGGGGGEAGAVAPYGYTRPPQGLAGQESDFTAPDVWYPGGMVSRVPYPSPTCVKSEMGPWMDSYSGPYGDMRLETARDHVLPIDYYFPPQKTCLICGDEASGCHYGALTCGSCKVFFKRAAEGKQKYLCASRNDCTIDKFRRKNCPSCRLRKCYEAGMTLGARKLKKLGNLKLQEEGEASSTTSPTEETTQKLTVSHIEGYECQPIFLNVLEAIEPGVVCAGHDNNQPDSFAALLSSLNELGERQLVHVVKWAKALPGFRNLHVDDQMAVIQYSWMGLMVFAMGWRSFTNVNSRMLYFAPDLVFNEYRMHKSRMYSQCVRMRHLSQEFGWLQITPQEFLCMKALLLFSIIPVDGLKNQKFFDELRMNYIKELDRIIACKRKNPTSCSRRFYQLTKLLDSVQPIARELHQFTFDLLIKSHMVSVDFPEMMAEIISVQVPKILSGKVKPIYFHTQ
Put plainly: Binding affinity for human androgen receptor.

For another test, the target named is T2, Estrogen receptor (Homo sapiens, UniProt P03372).
T2 sequence (P03372 whole entry): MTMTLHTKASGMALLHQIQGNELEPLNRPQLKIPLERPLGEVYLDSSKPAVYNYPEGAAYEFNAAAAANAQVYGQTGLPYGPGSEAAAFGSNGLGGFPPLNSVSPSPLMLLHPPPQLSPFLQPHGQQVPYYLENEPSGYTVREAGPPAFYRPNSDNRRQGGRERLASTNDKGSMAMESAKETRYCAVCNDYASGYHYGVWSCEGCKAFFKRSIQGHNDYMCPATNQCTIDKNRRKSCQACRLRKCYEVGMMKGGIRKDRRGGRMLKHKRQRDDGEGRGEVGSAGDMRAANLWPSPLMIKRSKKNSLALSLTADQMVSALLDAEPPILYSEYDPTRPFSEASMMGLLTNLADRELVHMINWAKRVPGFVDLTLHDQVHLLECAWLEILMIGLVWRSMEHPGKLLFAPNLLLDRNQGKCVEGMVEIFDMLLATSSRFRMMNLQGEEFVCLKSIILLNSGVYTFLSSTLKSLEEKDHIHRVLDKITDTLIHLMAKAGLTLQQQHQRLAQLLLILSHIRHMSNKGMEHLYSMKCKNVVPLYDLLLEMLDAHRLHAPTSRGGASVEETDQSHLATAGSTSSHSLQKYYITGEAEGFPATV
Put plainly: Binding affinity for human Estrogen receptor alpha.

For the next test, the target named is T3, Progesterone receptor (Homo sapiens, UniProt P06401).
T3 sequence (P06401 whole entry): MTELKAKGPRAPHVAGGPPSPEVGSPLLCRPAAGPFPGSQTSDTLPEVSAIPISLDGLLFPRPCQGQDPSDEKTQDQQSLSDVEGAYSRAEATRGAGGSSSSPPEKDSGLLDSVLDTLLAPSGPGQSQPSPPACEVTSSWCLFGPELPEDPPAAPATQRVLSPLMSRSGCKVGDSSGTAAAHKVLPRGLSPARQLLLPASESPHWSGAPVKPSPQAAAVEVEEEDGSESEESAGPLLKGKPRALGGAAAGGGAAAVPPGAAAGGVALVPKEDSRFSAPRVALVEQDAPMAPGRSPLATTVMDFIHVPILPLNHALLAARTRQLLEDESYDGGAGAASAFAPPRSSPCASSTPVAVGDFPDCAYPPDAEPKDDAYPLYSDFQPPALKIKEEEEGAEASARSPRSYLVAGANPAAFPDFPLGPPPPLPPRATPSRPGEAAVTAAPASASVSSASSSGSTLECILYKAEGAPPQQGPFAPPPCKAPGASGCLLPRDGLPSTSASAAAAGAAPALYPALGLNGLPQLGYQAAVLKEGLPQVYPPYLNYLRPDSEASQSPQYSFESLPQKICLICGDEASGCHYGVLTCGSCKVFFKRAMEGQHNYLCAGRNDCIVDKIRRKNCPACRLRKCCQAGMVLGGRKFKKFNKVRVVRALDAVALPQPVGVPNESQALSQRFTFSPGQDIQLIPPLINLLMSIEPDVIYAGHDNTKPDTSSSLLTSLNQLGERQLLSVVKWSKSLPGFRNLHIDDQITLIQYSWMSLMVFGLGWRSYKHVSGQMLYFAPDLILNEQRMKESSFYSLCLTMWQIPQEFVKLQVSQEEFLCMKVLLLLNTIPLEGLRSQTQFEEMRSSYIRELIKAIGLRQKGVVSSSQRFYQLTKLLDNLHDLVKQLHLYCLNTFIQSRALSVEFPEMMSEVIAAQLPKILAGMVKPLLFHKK
The experiment in a line: Binding affinity towards human progesterone receptor. Summed up: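 Receptor homogenates from frozen cell pellets in ice-cold KPO4 buffer (10 mM KPO4, 20 mM molybdate, 1 mM EDTA, 5 mM DTT, protease inhibitors), spun 35 000g 1 h at 4 °C. MR: recombinant baculovirus-expressed rat receptor, 2 nM [3H]aldosterone; PR: T-47D cell protein, 5 nM [3H]progesterone.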

Test [1] addresses Mineralocorticoid receptor (Rattus norvegicus) (UniProt P22199). Put plainly: Binding affinity for rat mineralocorticoid receptor.
The target of test [2] is T4, Glucocorticoid receptor (Homo sapiens, UniProt P04150).
T4 sequence (P04150 whole entry): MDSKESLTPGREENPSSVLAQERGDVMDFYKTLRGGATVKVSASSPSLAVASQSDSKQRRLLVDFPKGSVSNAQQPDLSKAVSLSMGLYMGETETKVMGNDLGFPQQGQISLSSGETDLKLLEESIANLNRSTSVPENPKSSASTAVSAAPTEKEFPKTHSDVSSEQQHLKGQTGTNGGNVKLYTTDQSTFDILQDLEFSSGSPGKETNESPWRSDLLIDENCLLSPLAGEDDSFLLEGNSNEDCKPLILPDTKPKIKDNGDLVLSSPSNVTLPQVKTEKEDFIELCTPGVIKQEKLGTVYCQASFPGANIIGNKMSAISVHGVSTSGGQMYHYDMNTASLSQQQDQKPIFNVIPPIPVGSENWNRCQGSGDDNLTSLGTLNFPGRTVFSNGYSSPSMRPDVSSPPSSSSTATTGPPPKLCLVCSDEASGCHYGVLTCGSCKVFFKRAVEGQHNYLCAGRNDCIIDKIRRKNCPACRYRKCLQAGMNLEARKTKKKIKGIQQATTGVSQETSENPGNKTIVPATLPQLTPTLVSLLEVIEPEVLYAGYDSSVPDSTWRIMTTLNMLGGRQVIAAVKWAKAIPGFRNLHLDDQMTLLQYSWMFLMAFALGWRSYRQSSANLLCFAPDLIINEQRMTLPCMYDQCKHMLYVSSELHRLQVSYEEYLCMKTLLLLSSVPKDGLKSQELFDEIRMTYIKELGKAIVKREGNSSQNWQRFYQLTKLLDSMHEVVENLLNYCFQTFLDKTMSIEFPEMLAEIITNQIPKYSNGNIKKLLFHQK
The experiment in a line: Ability to induce human IL-6 assay in A549 lung carcinoma cell line. It counts as functional, cell-based.

In test [3] the target is T4, Glucocorticoid receptor. Put plainly: Binding affinity for human glucocorticoid receptor.
In test [4] the target is T4, Glucocorticoid receptor. The experiment in a line: Compound was tested for inhibitory activity towards human glucocorticoid receptor.
In another test the test system is Mus musculus. Put plainly: Ability to induce mouse macrophage IL-6 assay in peritoneal exudate cells harvested by […] from C57BI/6 mice. It counts as functional, cell-based. Summed up: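 Thioglycolate-elicited peritoneal exudate cells from C57Bl/6 mice, harvested day 3 in PBS/heparin, washed and resuspended at 5.6×10^5 cells/mL in RPMI 1640 with 10% heat-inactivated FCS. Compound (typically 3 μM final) preincubated 1 h at 37 °C, 5% CO2, then LPS or TNF added, 24 h. Supernatant IL-6 read; duplicate wells, three experiments.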

The target of test [5] is T4, Glucocorticoid receptor. Put plainly: Glucocorticoid induced transactivation of human tyrosine amino transferase in HepG2 cells. It counts as functional, cell-based.
The target in test [6] is T4, Glucocorticoid receptor. Put plainly: Ability to induce human glutamine synthetase in skeletal muscle cells. It counts as cell-based.

Molecules are shown by their SMILES. Bounds are passed on as bounds.

Mineralocorticoid receptor (Rattus norvegicus), sequence (P22199 whole entry, looked up): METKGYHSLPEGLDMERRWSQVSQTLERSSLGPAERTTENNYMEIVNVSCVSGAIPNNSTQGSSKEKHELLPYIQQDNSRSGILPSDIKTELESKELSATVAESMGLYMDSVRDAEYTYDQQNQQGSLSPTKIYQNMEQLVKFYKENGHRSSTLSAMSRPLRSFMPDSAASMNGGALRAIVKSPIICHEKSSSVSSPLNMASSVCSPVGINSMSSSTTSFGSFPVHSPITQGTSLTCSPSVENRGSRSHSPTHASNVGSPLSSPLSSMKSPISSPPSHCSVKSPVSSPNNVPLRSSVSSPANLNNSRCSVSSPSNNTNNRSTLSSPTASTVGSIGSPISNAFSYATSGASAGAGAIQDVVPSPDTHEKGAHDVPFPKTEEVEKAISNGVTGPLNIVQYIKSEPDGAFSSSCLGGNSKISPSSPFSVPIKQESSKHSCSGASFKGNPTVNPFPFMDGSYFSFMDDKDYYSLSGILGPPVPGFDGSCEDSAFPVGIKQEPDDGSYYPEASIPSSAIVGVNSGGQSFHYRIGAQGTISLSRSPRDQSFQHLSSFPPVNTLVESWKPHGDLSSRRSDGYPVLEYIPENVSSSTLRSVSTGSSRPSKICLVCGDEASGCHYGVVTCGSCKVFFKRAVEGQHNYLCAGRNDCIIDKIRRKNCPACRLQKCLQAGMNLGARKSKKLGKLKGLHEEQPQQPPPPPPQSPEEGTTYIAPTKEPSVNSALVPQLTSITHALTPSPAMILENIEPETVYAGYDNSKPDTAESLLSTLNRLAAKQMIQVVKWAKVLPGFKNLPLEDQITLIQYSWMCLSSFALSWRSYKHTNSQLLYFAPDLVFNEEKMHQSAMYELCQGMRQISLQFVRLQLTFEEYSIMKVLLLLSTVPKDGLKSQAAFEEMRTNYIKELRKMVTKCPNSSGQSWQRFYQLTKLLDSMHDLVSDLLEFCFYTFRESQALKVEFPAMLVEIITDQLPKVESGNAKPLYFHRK

Consider `C[C@]12Cc3cnn(-c4ccc(F)cc4)c3C=C1CCC[C@@H]2[C@@H](O)c1ccc(F)cc1`, for which the half-maximal inhibitory concentration (IC50) at Androgen receptor is > 5 µM; at Estrogen receptor, > 5 µM; on Progesterone receptor it was > 1 µM; in [1] it was > 5 µM.
On to `C=CCC[C@H](O)[C@H]1CCCC2=Cc3c(cnn3-c3ccc(F)cc3)C[C@@]21C`, for which the EC50 stood at 0.0044 µM on Glucocorticoid receptor [2], 0.0057 µM in the test on Mus musculus and 0.256 µM on Glucocorticoid receptor [5]. The IC50 is > 5 µM at Androgen receptor; > 1 µM on Estrogen receptor; 0.0042 µM on Glucocorticoid receptor [3]; 0.0011 µM at Glucocorticoid receptor [4]; > 1 µM at Progesterone receptor; > 5 µM in test [1].
With `COc1cc([C@H](O)[C@H]2CCCC3=Cc4c(cnn4-c4ccc(F)cc4)C[C@@]32C)cc(F)c1F`, the EC50 on Glucocorticoid receptor [2] was found to be 0.0144 µM; with Mus musculus, 0.0152 µM; on Glucocorticoid receptor [5] it was 0.521 µM. The IC50 was > 5 µM on Androgen receptor; > 1 µM on Estrogen receptor; 0.0019 µM on Glucocorticoid receptor [3]; 0.0019 µM at Glucocorticoid receptor [4]; > 1 µM on Progesterone receptor; > 5 µM in test [1].
For `C[C@]12Cc3cnn(-c4ccc(F)cc4)c3C=C1CCC[C@@H]2[C@H](O)c1ccc(F)cc1`, the half-maximal inhibitory concentration (IC50) on Androgen receptor was > 5 µM; at Estrogen receptor it was > 1 µM; at Progesterone receptor, > 1 µM; in test [1], > 5 µM.
With `C[C@]12Cc3cnn(-c4ccc(F)cc4)c3C=C1CCC[C@@H]2[C@](C)(O)c1ccc(F)cc1`, the EC50 on Glucocorticoid receptor [2] was 0.0022 µM; on Glucocorticoid receptor [6] it was 0.13 µM; in the test with Mus musculus, 0.0014 µM; at Glucocorticoid receptor [5] it was 0.0572 µM. Besides, the IC50 was > 5 µM on Androgen receptor; > 1 µM on Estrogen receptor; 0.0025 µM on Glucocorticoid receptor [3]; 0.0025 µM at Glucocorticoid receptor [4]; > 1 µM at Progesterone receptor; > 5 µM in test [1].
For the compound `C[C@]12Cc3cnn(-c4ccc(F)cc4)c3C=C1CCC[C@@H]2[C@@H](O)c1ccccc1`, the EC50 on Glucocorticoid receptor [2] was determined as 0.0029 µM; in the test with Mus musculus, 0.111 µM. Also, the IC50 at Androgen receptor was > 5 µM; at Estrogen receptor, > 1 µM; on Glucocorticoid receptor [3], 0.0084 µM; on Glucocorticoid receptor [4] it was 0.0084 µM; on Progesterone receptor it was 0.66 µM; in test [1] it was > 5 µM.

For orientation: IC50 means the concentration that gives 50% inhibition. Low values mean greater potency, high ones weaker potency. A word on the EC50: it is the concentration giving half of the maximal effect. Lower therefore signals a more potent agent.

Values taken from ChEMBL document CHEMBL1137074, “Novel N-arylpyrazolo[3,2-c]-based ligands for the glucocorticoid receptor: receptor binding and in vivo activity” (J Med Chem, 2004).
